The record followed here is ChEMBL document CHEMBL1140133, “Phosphoramidate dinucleosides as hepatitis C virus polymerase inhibitors” (J Med Chem, 2008).

Molecules are shown by their SMILES.

The subject of series [1] is Hepatitis C virus. As to the kind of experiment: Inhibition of HCV 1b histidine tagged NS5B-delta55 polymerase-mediated RNA synthesis expressed in Escherichia coli BL21 cells assessed as decrease in accumulation of pppGC product. On the set-up: species or system Hepatitis C virus subtype 1b. The procedure, abridged: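 Recombinant NS5B-Δ55 with C-terminal His6, purified. Mix holds 10 µM RNA template (3′ end of HCV minus strand), 100 µM α-32P-CTP, 50 µM GTP and inhibitor 0–500 µM. Started with 1 µM NS5B, 30 °C 15 min, EDTA/formamide quench. pppGC resolved on sequencing gel, phosphorimager-quantified; IC50 fitted, ≥3 experiments.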

The subject of series [2] is Hepatitis C virus. As to the kind of experiment: Antiviral activity against HCV 1b in human Huh-5-2 cells assessed as inhibition of viral replication after 72 hrs by luciferase assay. To be noted: genotype 1b, Huh-5-2, 72 h. It counts as functional, organism-based, Hepacivirus hominis. In a few lines:
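Huh-5-2 cells carrying HCV 1b subgenomic replicon (luciferase reporter), seeded 7000/well and left 24 h; five 5-fold serial dilutions from 50 µg/mL (~60 µM) added in medium without G418; 37 °C, 5% CO2, 72 h. Luciferase read after Glo-lysis; signal as % of untreated cultures, EC50 calculated. Interferon α-2a (500 IU) positive control.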

The nature of series [3]: Cytotoxicity against human Huh-5-2 cells after 3 days by MTS assay. It is filed as cell-based. In a few lines:
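Parallel Huh-5-2 replicon cultures seeded 7000 cells/well, treated the same way as the antiviral assay (five 5-fold dilutions from ~60 µM, no G418). Cell proliferation measured 3 days after compound addition by MTS bioreduction to formazan, read on a plate reader.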

Take `CO[C@@H]1[C@H](OP(=O)(NCCCN(C)C)OC[C@H]2O[C@H](n3ccc(N)nc3=O)[C@H](O)[C@@H]2O)[C@H](COP(=O)(O)O)O[C@H]1n1cnc2c(=O)[nH]c(N)nc21` (stereo not given in full): in the series with Hepatitis C virus [1], the IC50 was greater than 200 µM.

For `CO[C@@H]1[C@H](OP(=O)(NCCCCCC(=O)O)OC[C@H]2O[C@@H](n3ccc(N)nc3=O)[C@H](O)[C@@H]2O)[C@@H](COP(=O)(O)O)O[C@H]1n1cnc2c(=O)[nH]c(N)nc21` (stereo not given in full), the EC50 with Hepatitis C virus [2] worked out at 41 µM. Besides, in the series with Hepatitis C virus [1], the IC50 came out at 69 µM. This molecule also showed a CC50 at 72 h in series [3] greater than 60 µM.

`COCCNP(=O)(OC[C@H]1O[C@@H](n2ccc(N)nc2=O)[C@H](O)[C@@H]1O)O[C@H]1[C@@H](OC)[C@H](n2cnc3c(=O)[nH]c(N)nc32)O[C@@H]1COP(=O)(O)O` (stereo not given in full): the EC50 in the series on Hepatitis C virus [2] is greater than 60 µM. Further, the IC50 in the series with Hepatitis C virus [1] amounted to 106 µM. In series [3], the CC50 at 72 h is greater than 60 µM.

Regarding `CO[C@@H]1[C@H](OP(=O)(NCCCCCC(=O)O)OC[C@H]2O[C@@H](n3ccc(N)nc3=O)[C@H](O)[C@@H]2O)[C@@H](CO)O[C@H]1n1cnc2c(=O)[nH]c(N)nc21` (stereo not given in full), the 50% inhibitory concentration (IC50) in the series on Hepatitis C virus [1] was 160 µM.

For `COCCNP(=O)(OC[C@H]1O[C@@H](n2ccc(N)nc2=O)[C@H](O)[C@@H]1O)O[C@H]1[C@@H](OC)[C@H](n2cnc3c(=O)[nH]c(N)nc32)O[C@@H]1CO` (stereo not given in full), the IC50 with Hepatitis C virus [1] was greater than 200 µM.

Consider `CO[C@@H]1[C@H](OP(=O)(NCCCCCC(=O)O)OC[C@H]2O[C@@H](n3ccc(N)nc3=O)[C@H](O)[C@@H]2O)[C@@H](COP(=O)(O)S)O[C@H]1n1cnc2c(=O)[nH]c(N)nc21` (stereo not given in full), for which the concentration for a half-maximal effect (EC50) in the series with Hepatitis C virus [2] worked out at 38 µM. The IC50 in the series with Hepatitis C virus [1] came to 52 µM. The same molecule came in with a CC50 at 72 h in series [3] greater than 60 µM.

For `COCCNP(=O)(OC[C@H]1O[C@@H](n2ccc(N)nc2=O)[C@H](O)[C@@H]1O)O[C@H]1[C@@H](OC)[C@H](n2cnc3c(=O)[nH]c(N)nc32)O[C@@H]1COP(=O)(O)S` (stereo not given in full), the EC50 in the series with Hepatitis C virus [2] was greater than 60 µM. Besides, the IC50 in the series on Hepatitis C virus [1] is 47 µM. Also, the CC50 at 72 h in series [3] was greater than 60 µM.
